Measured values taken from ChEMBL document CHEMBL1136726, “Synthesis and characterization of iodine-123 labeled 2beta-carbomethoxy-3beta-(4'-((Z)-2-iodoethenyl)phenyl)nortropane. A ligand for in vivo imaging of serotonin transporters by single-photon-emission tomography” (J Med Chem, 2003).
Where “and” joins values, the source holds several entries; their conditions need not be identical. Identical values can stand only once.

Legend:
Rattus norvegicus [1] = test: Distribution of radioactivity in rat brain hypothalamus 5 min after intravenous administration of iodine labeled compound; type: ADME, organism-based; conditions: in vivo
In short: (§1)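 Male Sprague–Dawley rats (225–300 g) under ketamine received 10 µCi radioligand iv (tail vein) in 10% EtOH/saline. Hypothalamus, prefrontal cortex, striatum, pons and cerebellum were dissected, weighed and gamma-counted. % injected dose/g was taken from decay-corrected counts versus diluted dose. Mean ± SE and range, n=5 (5, 30 min) or 4 (60, 120 min).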

Rattus norvegicus [2] = test: Distribution of radioactivity in rat brain region prefrontal cortex 60 min after intravenous administration of iodine labeled compound in presence of reboxetine blocker in study 2; type: ADME, organism-based; conditions: in vivo, 1 h
In short: (§2)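 Male Sprague–Dawley rats (250–300 g), ketamine-anesthetized. Blocker (2 mg/kg) or none was given iv 15 min before tail-vein radioligand (10 µCi in 0.2 mL 10% EtOH/saline). Rats were killed at 60 min with im pentobarbital. Brain regions were dissected, weighed and gamma-counted. % dose/g was taken from decay-corrected, background-subtracted counts versus the injected dose.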

Rattus norvegicus [3] = test: Distribution of radioactivity in rat lung 120 min after intravenous administration of iodine labeled compound; type: ADME, organism-based; conditions: in vivo, 2 h
In short: (§3)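 Tail-vein injection of [123I]ZIENT (10 μCi in 0.2 mL 10% EtOH/0.9% NaCl, then 0.4 mL saline flush) into ketamine-anaesthetised male Sprague–Dawley rats (225–300 g). Animals were killed by cardiac excision at set times. Organs were excised, rinsed, blotted, weighed and gamma-counted. % dose/g was calculated against diluted aliquots of injectate. Mean ± SE, n=4–5.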

Rattus norvegicus [4] = test: Distribution of radioactivity in rat lung 30 min after intravenous administration of iodine labeled compound; type: ADME, organism-based; conditions: in vivo, 0.5 h; in short: as §3
Rattus norvegicus [5] = test: Ratio of distribution of radioactivity in rat brain region hypothalamus and cerebellum 60 min after intravenous administration of iodine labeled compound in absence of blocker in study 1; type: ADME, organism-based; conditions: in vivo, 1 h
Rattus norvegicus [6] = test: Distribution of radioactivity in rat brain region prefrontal cortex 60 min after intravenous administration of iodine labeled compound in presence of RTI-113 blocker in study 1; type: ADME, organism-based; conditions: in vivo, 1 h; in short: as §2
Rattus norvegicus [7] = test: Distribution of radioactivity in rat brain region pons 60 min after intravenous administration of iodine labeled compound in presence of reboxetine blocker in study 2; type: ADME, organism-based; conditions: in vivo, 1 h; in short: as §2
Rattus norvegicus [8] = test: Distribution of radioactivity in rat brain region cerebellum 60 min after intravenous administration of iodine labeled compound in presence of fluvoxamine blocker in study 1; type: ADME, organism-based; conditions: in vivo, 1 h; in short: as §2
Rattus norvegicus [9] = test: Distribution of radioactivity in rat brain 5 min after intravenous administration of iodine labeled compound; type: ADME, organism-based; conditions: in vivo
Rattus norvegicus [10] = test: Distribution of radioactivity in rat blood 5 min after intravenous administration of iodine labeled compound; type: ADME, organism-based; conditions: in vivo
In short: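 Male Sprague–Dawley rats (225–300 g) under ketamine received 10 µCi radioligand in 0.2 mL 10% EtOH/0.9% NaCl via tail vein, then a saline flush. Killed by cardiac excision at set times. Organs were excised, weighed and gamma-counted. % dose/g was taken against diluted injectate. Mean ± SE and range, n=4 (5 min) or 5 (30–120 min).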

Rattus norvegicus [11] = test: Ratio of distribution of radioactivity in rat brain region prefrontal cortex and cerebellum 60 min after intravenous administration of iodine labeled compound in presence of reboxetine blocker in study 2; type: ADME, organism-based; conditions: in vivo, 1 h
Rattus norvegicus [12] = test: Ratio of distribution of radioactivity in rat brain prefrontal cortex and cerebellum 5 min after intravenous administration of iodine labeled compound; type: ADME, organism-based; conditions: in vivo
In short: (§4)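 Male Sprague–Dawley rats (225–300 g) under ketamine anaesthesia were given [123I]ZIENT (10 μCi) in 0.2 mL 10% EtOH/0.9% NaCl into the tail vein, with a saline flush. Hypothalamus, prefrontal cortex, striatum, pons and cerebellum were dissected and gamma-counted. % injected dose/g came from decay-corrected counts against the diluted injected dose, and region/cerebellum ratios were taken from these. Mean ± SE, n=4–5.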

Rattus norvegicus [13] = test: Distribution of radioactivity in rat brain hypothalamus 120 min after intravenous administration of iodine labeled compound; type: ADME, organism-based; conditions: in vivo, 2 h; in short: as §1
Rattus norvegicus [14] = test: Distribution of radioactivity in rat spleen 5 min after intravenous administration of iodine labeled compound; type: ADME, organism-based; conditions: in vivo; in short: as §3
Rattus norvegicus [15] = test: Distribution of radioactivity in rat brain region frontal cortex 60 min after intravenous administration of iodine labeled compound in presence of fluvoxamine blocker in study 1; type: ADME, organism-based; conditions: in vivo, 1 h; in short: as §2
Rattus norvegicus [16] = test: Distribution of radioactivity in rat testis 30 min after intravenous administration of iodine labeled compound; type: ADME, organism-based; conditions: in vivo, 0.5 h; in short: as §3
Rattus norvegicus [17] = test: Distribution of radioactivity in rat thyroid 5 min after intravenous administration of iodine labeled compound; type: ADME, organism-based, Thyroid gland; conditions: in vivo; in short: as §3
Rattus norvegicus [18] = test: Ratio of distribution of radioactivity in rat brain region prefrontal cortex and cerebellum 60 min after intravenous administration of iodine labeled compound in presence of fluvoxamine blocker in study 1; type: ADME, organism-based; conditions: in vivo, 1 h
Rattus norvegicus [19] = test: Ratio of distribution of radioactivity in rat brain hypothalamus and cerebellum 5 min after intravenous administration of iodine labeled compound; type: ADME, organism-based; conditions: in vivo; in short: as §4
Rattus norvegicus [20] = test: Distribution of radioactivity in rat kidney 120 min after intravenous administration of iodine labeled compound; type: ADME, organism-based; conditions: in vivo, 2 h; in short: as §3
Rattus norvegicus [21] = test: Distribution of radioactivity in rat brain prefrontal cortex 120 min after intravenous administration of iodine labeled compound; type: ADME, organism-based; conditions: in vivo, 2 h; in short: as §1
Rattus norvegicus [22] = test: Distribution of radioactivity in rat liver 30 min after intravenous administration of iodine labeled compound; type: ADME, organism-based; conditions: in vivo, 0.5 h; in short: as §3
Rattus norvegicus [23] = test: Distribution of radioactivity in rat brain hypothalamus 30 min after intravenous administration of iodine labeled compound; type: ADME, organism-based; conditions: in vivo, 0.5 h; in short: as §1
Rattus norvegicus [24] = test: Distribution of radioactivity in rat brain region frontal cortex 60 min after intravenous administration of iodine labeled compound in presence of RTI-113 blocker in study 1; type: ADME, organism-based; conditions: in vivo, 1 h; in short: as §2
Rattus norvegicus [25] = test: Distribution of radioactivity in rat heart 5 min after intravenous administration of iodine labeled compound; type: ADME, organism-based; conditions: in vivo; in short: as §3
Rattus norvegicus [26] = test: Distribution of radioactivity in rat brain cerebellum 5 min after intravenous administration of iodine labeled compound; type: ADME, organism-based; conditions: in vivo; in short: as §1
Rattus norvegicus [27] = test: Distribution of radioactivity in rat heart 120 min after intravenous administration of iodine labeled compound; type: ADME, organism-based; conditions: in vivo, 2 h; in short: as §3
Rattus norvegicus [28] = test: Distribution of radioactivity in rat brain region hypothalamus 60 min after intravenous administration of iodine labeled compound in absence of blocker in study 1; type: ADME, organism-based; conditions: in vivo, 1 h; in short: as §2
Rattus norvegicus [29] = test: Distribution of radioactivity in rat kidney 60 min after intravenous administration of iodine labeled compound; type: ADME, organism-based; conditions: in vivo, 1 h; in short: as §3
Rattus norvegicus [30] = test: Distribution of radioactivity in rat lung 5 min after intravenous administration of iodine labeled compound; type: ADME, organism-based; conditions: in vivo; in short: as §3
Rattus norvegicus [31] = test: Distribution of radioactivity in rat brain region cerebellum 60 min after intravenous administration of iodine labeled compound in absence of blocker in study 1; type: ADME, organism-based; conditions: in vivo, 1 h; in short: as §2
Rattus norvegicus [32] = test: Distribution of radioactivity in rat brain striatum 60 min after intravenous administration of iodine labeled compound; type: ADME, organism-based; conditions: in vivo, 1 h; in short: as §4
Rattus norvegicus [33] = test: Distribution of radioactivity in rat spleen 120 min after intravenous administration of iodine labeled compound; type: ADME, organism-based; conditions: in vivo, 2 h; in short: as §3
Rattus norvegicus [34] = test: Distribution of radioactivity in rat muscle tissue 5 min after intravenous administration of iodine labeled compound; type: ADME, organism-based; conditions: in vivo; in short: as §3
Rattus norvegicus [35] = test: Ratio of distribution of radioactivity in rat brain striatum and cerebellum 5 min after intravenous administration of iodine labeled compound; type: ADME, organism-based; conditions: in vivo
In short: (§5)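 Male Sprague–Dawley rats (225–300 g), ketamine anesthesia, injected via tail vein with [123I]ZIENT (10 μCi in 0.2 mL 10% EtOH/0.9% NaCl, 0.4 mL saline flush). Killed at 5, 30, 60 or 120 min. Striatum and cerebellum dissected, weighed, γ-counted. Decay-corrected %injected dose/g taken against diluted injectate. Ratio is striatum over cerebellum. Four or five rats per time point, mean ± standard error.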

Rattus norvegicus [36] = test: Ratio of distribution of radioactivity in rat brain striatum and cerebellum 30 min after intravenous administration of iodine labeled compound; type: ADME, organism-based; conditions: in vivo, 0.5 h; in short: as §5

## COC(=O)[C@@H]1C2CCC(C[C@@H]1c1ccc(/C=C\I)cc1)N2 (stereo partly specified)
Rattus norvegicus [1]
  Distribution (dose/g): 0.58%
Rattus norvegicus [2]
  Distribution (dose/g): 0.69%
Rattus norvegicus [3]
  Distribution (dose/g): 0.76%
Rattus norvegicus [4]
  Distribution (dose/g): 1.59%
Rattus norvegicus [5]
  Distribution (dose/g): 3.83%
Rattus norvegicus [6]
  Distribution (dose/g): 0.78%
Rattus norvegicus [7]
  Distribution (dose/g): 0.53%
Rattus norvegicus [8]
  Distribution (dose/g): 0.17%
Rattus norvegicus [9]
  Distribution (dose/g): 0.83%
Rattus norvegicus [10]
  Distribution (dose/g): 0.44%
Rattus norvegicus [11]
  Distribution (dose/g): 3.07%
Rattus norvegicus [12]
  Distribution (dose/g): 1.45%
Rattus norvegicus [13]
  Distribution (dose/g): 0.59%
Rattus norvegicus [14]
  Distribution (dose/g): 1.81%
Rattus norvegicus [15]
  Distribution (dose/g): 0.27%
Rattus norvegicus [16]
  Distribution (dose/g): 0.34%
Rattus norvegicus [17]
  Distribution (dose/g): 0.17%
Rattus norvegicus [18]
  Distribution (dose/g): 1.65%
Rattus norvegicus [19]
  Distribution (dose/g): 1.09%
Rattus norvegicus [20]
  Distribution (dose/g): 0.31%
Rattus norvegicus [21]
  Distribution (dose/g): 0.49%
Rattus norvegicus [22]
  Distribution (dose/g): 0.31%
Rattus norvegicus [23]
  Distribution (dose/g): 0.76%
Rattus norvegicus [24]
  Distribution (dose/g): 0.66%
Rattus norvegicus [25]
  Distribution (dose/g): 0.81%
Rattus norvegicus [26]
  Distribution (dose/g): 0.53%
Rattus norvegicus [27]
  Distribution (dose/g): 0.22%
Rattus norvegicus [28]
  Distribution (dose/g): 0.92%
Rattus norvegicus [29]
  Distribution (dose/g): 0.34%
Rattus norvegicus [30]
  Distribution (dose/g): 4.96%
Rattus norvegicus [31]
  Distribution (dose/g): 0.24% and 0.19%
Rattus norvegicus [32]
  Distribution (dose/g): 0.68%
Rattus norvegicus [33]
  Distribution (dose/g): 0.43%
Rattus norvegicus [34]
  Distribution (dose/g): 0.23%
Rattus norvegicus [35]
  Distribution (dose/g): 1.21%
Rattus norvegicus [36]
  Distribution (dose/g): 2.25%
